Screens: PubChem BioAssay, several laboratories
Arr AP2 block: blocks beta-arrestin peptide binding to AP2 adaptin; FITC-arrestin peptide / GST-AP2 beads, flow cytometry; AP2 beta2 appendage carries R879A mutation; 340,000 compounds, 0.31% hits; AID 504490; inhibition, % at 10 µM;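 active means inhibition above a set limit, near 3 SD of compounds lacking own fluorescence, cut at about 54% in these data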;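 further: plate controls were DMSO wells for no effect and 5 µM unlabelled arrestin peptide for full effect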
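Test system: GST-tagged AP2 beta2-adaptin appendage (R879A) on 4 µm glutathione beads; also added: fluorescein-tagged arrestin peptide at 50 nM final; timing: 12 min plus 1 h, RT; signal: flow cytometry, FL1 (488/535 nm); read-out: percent drop in bead-associated FITC signal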
Fh CTSL1 inh: blocks F. hepatica cathepsin L1 in PFM18AAP counter-screen | inhibition, % at 5.96 µM | recombinant F. hepatica cathepsin L1, Z-Leu-Arg-MCA fluorescence | AID 1906 | 300,000 compounds, 0.49% hits;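 active means inhibition above the mean of all tested compounds plus 3 SD, set per screening campaign, cut at about 17% in these data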;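 further: 0% = plate median of test compound wells and 100% = 1 µM Z-Phe-Ala-diazomethylketone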
Hep lipid drop: hepatic lipid droplet formation modulation | inhibition, % at 6.5 µM | AID 1656 | 240,000 compounds, 0.4% hits | AML12 mouse hepatocytes, oleate lipid droplets, BODIPY imaging;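 active means lipid droplet intensity inhibited by at least 50%, with more than 500 cells counted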
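Assay system: AML12 mouse liver cells | Compound dosing: One dose, 6.5 µM compound | Read-out basis: Droplet intensity reduction, % inhibition | Measured by: Fluorescence imaging, 20x objective, two fields per well | Schedule: Overnight treatment with compound plus oleate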
p-CIP stab down: compounds decreasing mouse p/CIP protein stability; 290,000 compounds, 0.01% hits; Q05BA5; decrease of EGFP signal, % at 10 µM; F442A p/CIP-EGFP cells, EGFP fluorescence, 16 h;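 active means EGFP signal decrease of at least 30% at 10 µM or well 3 SD below plate mean, unless failing retest; inactive means the rest, including hits failing retest or dose response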
Target sequence (Q05BA5 1-1403): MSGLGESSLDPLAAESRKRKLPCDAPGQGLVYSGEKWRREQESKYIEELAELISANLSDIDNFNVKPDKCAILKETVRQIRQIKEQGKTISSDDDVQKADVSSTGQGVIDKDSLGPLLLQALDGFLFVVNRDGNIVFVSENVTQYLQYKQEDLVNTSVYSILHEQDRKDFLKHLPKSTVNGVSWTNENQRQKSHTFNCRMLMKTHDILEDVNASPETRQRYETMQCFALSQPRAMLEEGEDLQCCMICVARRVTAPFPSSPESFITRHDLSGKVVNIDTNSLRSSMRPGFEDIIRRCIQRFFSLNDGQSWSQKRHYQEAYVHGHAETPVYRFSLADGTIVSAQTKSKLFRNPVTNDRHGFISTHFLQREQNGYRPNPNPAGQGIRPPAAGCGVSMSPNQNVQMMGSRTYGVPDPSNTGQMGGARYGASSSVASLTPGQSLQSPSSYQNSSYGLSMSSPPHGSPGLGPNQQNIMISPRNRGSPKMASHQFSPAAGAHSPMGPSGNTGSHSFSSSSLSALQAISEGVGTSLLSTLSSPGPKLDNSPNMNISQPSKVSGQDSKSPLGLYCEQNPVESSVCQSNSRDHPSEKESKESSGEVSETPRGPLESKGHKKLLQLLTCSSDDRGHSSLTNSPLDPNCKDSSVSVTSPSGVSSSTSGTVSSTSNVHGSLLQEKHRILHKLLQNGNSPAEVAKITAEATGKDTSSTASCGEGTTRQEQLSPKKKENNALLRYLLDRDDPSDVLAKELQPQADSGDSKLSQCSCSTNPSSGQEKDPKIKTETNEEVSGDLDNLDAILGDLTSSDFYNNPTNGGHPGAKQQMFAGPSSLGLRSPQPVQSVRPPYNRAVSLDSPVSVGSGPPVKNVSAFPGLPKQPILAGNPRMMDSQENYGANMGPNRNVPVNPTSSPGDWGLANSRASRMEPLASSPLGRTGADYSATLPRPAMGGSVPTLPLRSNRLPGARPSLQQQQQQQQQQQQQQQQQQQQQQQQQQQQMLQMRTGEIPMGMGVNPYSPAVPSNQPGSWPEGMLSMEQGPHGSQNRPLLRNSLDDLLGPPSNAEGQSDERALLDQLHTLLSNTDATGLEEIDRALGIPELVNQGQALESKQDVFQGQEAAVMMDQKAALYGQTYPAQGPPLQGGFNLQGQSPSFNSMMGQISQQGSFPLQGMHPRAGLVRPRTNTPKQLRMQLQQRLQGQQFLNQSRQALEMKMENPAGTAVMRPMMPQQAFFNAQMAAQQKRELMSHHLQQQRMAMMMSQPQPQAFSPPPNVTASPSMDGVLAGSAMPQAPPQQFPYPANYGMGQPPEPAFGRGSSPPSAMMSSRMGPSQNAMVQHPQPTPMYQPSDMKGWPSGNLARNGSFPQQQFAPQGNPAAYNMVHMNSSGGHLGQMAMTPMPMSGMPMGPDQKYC
Arr AP2 CP1: human beta-arrestin and AP2 interaction inhibition, cherry pick | AID 504908 | GST-AP2 beads, FITC arrestin peptide binding, flow cytometry; GST-fused beta2-adaptin appendage, R879A mutant | shares compounds with Arr AP2 block | 1,300 compounds, 2% hits | inhibition, % at 10 µM;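 active means inhibition above a set limit, roughly 3 SD of non-fluorescent compound noise, cut at about 38% in these data; inactive means inhibition at or below that limit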;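 further: loss of bead fluorescence from 50 nM FITC arrestin peptide bound to appendage; 0% = negative control wells and 100% = excess unlabelled arrestin peptide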
GST GSH counter: GST-GSH bead binding interference, counter-screen; shares compounds with Arr AP2 block; GST-fluorescein binding to GSH beads, fluorescence; inhibition, % at 10 µM; 1,300 compounds, 2% hits; AID 588338;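 active means inhibition above 50%, about 3 SD of the inhibition seen with non-fluorescent compounds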;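 further: fluorescein maleimide labelled GST captured on 4 micron glutathione beads; higher means more loss of bead fluorescence from quenching or blocked binding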
Numbers without * were called inactive; x = no result given. Rows were chosen to be rich in hits. Some 1% of all compounds tested hit in one or more screens of this group.

SMILES | Arr AP2 block | Fh CTSL1 inh | Hep lipid drop | p-CIP stab down | Arr AP2 CP1 | GST GSH counter
CSCCC(NC(=O)C12CC3CC(CC(C3)C1)C2)C(=O)OCC(=O)c1ccc(Cl)cc1 (stereo not drawn) | 2.7 | -1.4 | x | -7.4 | x | x
CCOC(=O)C1=C(COC(=O)CCCOc2ccccc2)NC(=O)NC1C (stereo not drawn) | 0.0 | x | x | x | -8.5 | -3.8
COc1ccc(CC(=O)N2CCC3(CC2)NCCc2[nH]cnc23)cc1 | -3.7 | -0.4 | -0.8 | -7.2 | x | x
CSc1ccc(S(=O)(=O)Nc2ccc(S(=O)(=O)Nc3ccc(C)cc3)cc2)cc1 | -4.1 | 2.3 | -5.8 | -0.8 | x | x
CC(OC(=O)c1ccc2ncsc2c1)C(=O)N(C)C1CCCCC1 (stereo not drawn) | 60.0* | x | x | x | 16.3 | -8.5
CN(C)C=NC(=O)c1cc(C(=O)c2ccc(F)cc2)c[nH]1 | -8.5 | -0.3 | -5.1 | 9.1 | x | x
COc1ccccc1NS(=O)(=O)c1cccc(C(=O)NCC2(N(C)C)CCCCC2)c1 | 3.1 | 8.6 | x | x | -1.1 | -14.7
COc1ccc(F)cc1C(=O)C1CCCN(Cc2cn(C)c3ccccc23)C1 (stereo not drawn) | 54.5* | -1.4 | -40.1 | -8.1 | 13.3 | -6.2
O=C1CN(C(=O)/C=C/c2ccc(Cl)cc2Cl)CCN1 | 8.8 | -4.8 | 4.8 | 7.0 | x | x
CCCSc1nnc2n(N)c(=O)c3ccccc3n12 | 9.7 | 2.1 | x | -2.3 | x | x
COc1ccc(CCN2CCCn3c2nc2c3c(=O)n(C)c(=O)n2C)cc1OC | 26.0 | x | -0.1 | 10.6 | x | x
COc1ccc(CC(=O)N2CCN(c3cccc(Cl)c3)CC2)cc1OC | 28.4 | 1.9 | -13.4 | -6.7 | x | x
C=CCN1C(=O)/C(=C/c2ccsc2)SC1=S | 6.6 | 4.2 | 4.9 | -5.3 | x | x
O=C(NCCc1ccc(S(=O)(=O)N2CCCC2)cc1)c1cccs1 | 87.4* | -4.7 | x | 3.9 | 1.0 | 0.9
COc1ccc(N(CC(=O)NC2CCCCCC2)S(=O)(=O)c2c(C)nn(C)c2C)cc1 | -1.6 | 1.1 | x | 2.7 | x | x
Nc1c(C(=O)NC2CC2)sc2nc3c(c(-c4ccco4)c12)CC/C3=C/c1ccco1 | 54.8* | 10.4 | 11.7 | -0.5 | 35.0 | 22.0
COc1ccc(Br)cc1C(=O)Nc1ccccc1N1CCCC1 | -3.3 | -2.2 | x | x | x | x
CC1CN(C(=O)c2ccc(NS(=O)(=O)c3ccc(F)c(F)c3)cc2)CC(C)O1 (stereo not drawn) | 56.2* | 0.4 | x | x | -1.0 | -11.4
Cc1c(NS(=O)(=O)c2cccc(C(=O)NCc3ccco3)c2)c(=O)n(-c2ccccc2)n1C | 95.0* | x | x | x | 5.6 | -9.2
COc1cc(C(=O)Nc2cc(Cl)ccc2-n2cncn2)ccc1OC(F)F | 25.1 | 2.1 | x | x | x | x
CCN1CCCC1CN(Cc1cc2c(C)cc(C)cc2[nH]c1=O)C(=O)NC1CCCCC1 (stereo not drawn) | 13.9 | 1.9 | x | -7.0 | -6.1 | -4.4
O=C(CCNS(=O)(=O)c1ccccc1C(F)(F)F)NCCCSc1ccccc1 | 36.0 | 1.6 | -2.7 | -3.3 | x | x
O=C(Nc1cccc(S(=O)(=O)N2CCOCC2)c1)c1cccc(S(=O)(=O)N2CCCC2)c1 | -6.9 | x | x | x | x | x
Cc1cc(C)n2nc(N)c(N=Nc3cccc(Cl)c3)c2n1 | 98.7* | 1.2 | -4.1 | 1.1 | 10.4 | 62.4*
O=C(NCCN1CCOCC1)C1CCC(=O)N1Cc1ccc(F)cc1 (stereo not drawn) | -2.3 | -0.1 | 15.2 | 2.2 | -5.0 | 1.2
SMILES | Arr AP2 block | Fh CTSL1 inh | Hep lipid drop | p-CIP stab down | Arr AP2 CP1 | GST GSH counter
Cc1c(CC(=O)NCCC(=O)O)c(=O)oc2cc3occ(-c4ccccc4)c3cc12 | -1.9 | 1.7 | 2.6 | 0.4 | x | x
Cc1ccc(NC(=O)CSc2ccc3c(c2)OCCO3)c(O)c1 | 6.7 | -0.3 | -90.3 | -24.7 | x | x
COc1ccc(NC(=O)Nc2cnccn2)cc1 | -15.9 | 5.3 | 2.6 | 6.8 | 8.7 | 2.7
O=C(Nc1cccc(F)c1)Nc1ccccn1 | 1.6 | 0.4 | x | 10.9 | x | x
COc1ccc(CC(=O)Nc2ccc(N3CCCCC3)cc2)cc1 | 5.3 | 2.1 | 5.6 | 8.3 | x | x
Cc1ccccc1N1CC2=C(C1=O)C(c1ccccc1)NC(=O)N2C (stereo not drawn) | -0.6 | 3.8 | -18.3 | 3.9 | x | x
COC(=O)C(CCC(C(=O)OC)N1C(=O)c2ccccc2C1=O)N1C(=O)c2ccccc2C1=O (stereo not drawn) | 11.1 | x | x | x | x | x
O=C(CCn1nc(-c2ccc(Cl)cc2)ccc1=O)NCc1ccccn1 | 79.0* | -4.2 | x | -4.3 | -0.6 | -6.3
CCOc1ccc(CC(=O)Nc2c(C(=O)Nc3ccccc3)oc3ccccc23)cc1OCC | 26.9 | 5.5 | x | 1.1 | x | x
CCOc1ccc(/C=C/C(=O)NCCc2ccc(OC)c(OC)c2)cc1 | 56.5* | 2.2 | -0.1 | -11.9 | -12.2 | -7.8
Cc1ccc(CNC(=O)C2CCC(=O)N2Cc2ccc(F)cc2)cc1 (stereo not drawn) | 6.5 | -3.5 | 11.8 | 6.2 | x | x
CSCCC(NC(=O)C1CCC(C)CC1)C(=O)OCC(=O)c1ccc(Cl)cc1 (stereo not drawn) | 106.5* | 11.8 | 9.4 | 4.3 | 10.4 | -1.4
O=C(Nc1cc(Cl)ccc1-n1cncn1)c1ccccc1OC(F)F | 68.0* | x | x | x | 6.1 | -5.7
Cc1ccc(C(=O)NC(NCc2ccco2)C(Cl)(Cl)Cl)cc1 (stereo not drawn) | 55.0* | -4.5 | -7.1 | -12.1 | 2.7 | -2.4
O=C(NCC1CCCO1)c1cc(-c2ccccc2)nc2ccc(Br)cc12 (stereo not drawn) | 54.0* | 3.1 | -27.4 | -8.8 | 1.2 | -5.2
C/C(=N\NC(=O)Nc1ccccc1)c1ccc2ccccc2c1 | 92.7* | 3.4 | -3.7 | 8.1 | -5.9 | -1.1
COc1ccc(-c2nc(CCl)cs2)cc1OC | 54.3* | 9.1 | 4.8 | -11.1 | -7.0 | -4.9
CCOC(=O)c1sc2ncn(CC(=O)Nc3cc(C)on3)c(=O)c2c1C | 63.1* | x | x | x | 12.5 | -2.3
CCSCc1nnc(SCC(=O)Nc2cccc(SC)c2)n1C | 99.2* | 6.8 | -13.7 | -16.8 | 8.6 | -3.1
CN(Cc1ccccn1)C(=O)C1CCC(=O)N(Cc2cccc(F)c2)C1 (stereo not drawn) | -8.1 | 3.5 | 5.5 | -2.7 | x | x
CC(=O)Nc1ccc(NC(=O)C(C)OC(=O)CNC(=O)c2cccs2)cc1 (stereo not drawn) | -2.6 | -8.0 | x | x | x | x
Cc1c(C(=O)NCCN2CCCC(O)C2)oc2c(F)cccc12 (stereo not drawn) | 57.5* | 1.1 | 22.7 | -2.7 | -10.5 | -3.1
